Measurements from ChEMBL document CHEMBL2040756, “Discovery and optimization of 2,4-diaminoquinazoline derivatives as a new class of potent dengue virus inhibitors” (J Med Chem, 2012).
Active and inactive are the calls of the source. The calls are words filed in the database; no cut-off is given here.

How the values were obtained:
dengue virus type 2 [1] = test: Antiviral activity against Dengue virus 2 infected in BHK-D2RepT replicon systems assessed as inhibition of viral replication after 24 hrs by luciferase reporter gene assay; assay type: functional, organism-based
Procedure, shortened: (§1)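 BHK-D2RepT replicon cells, kept in MEM with 10% FBS and 200 μg/mL G418, were preseeded 24 h without G418. Compounds were diluted from DMSO stock into MEM, with final DMSO <0.2% (v/v), and incubated 24 h. Medium was then replaced and firefly luciferase read. Inhibition was expressed as a percentage of the no-compound luciferase signal.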

[2] = Cytotoxicity against hamster BHK cells; assay type: cell-based, Mesocricetus auratus
[3] = Selectivity index, ratio of CC50 for hamster BHK cells to EC50 for Dengue virus 2; assay type: toxicity, cell-based; conditions: read-out: Ratio CC50/EC50
dengue virus type 2 [4] = test: Antiviral activity against Dengue virus 2 infected in BHK-D2RepT replicon systems assessed as inhibition of viral multiplication after 24 hrs by luciferase reporter gene assay; assay type: functional, organism-based; procedure, shortened: as §1
dengue virus type 2 [5] = test: Antiviral activity against Dengue virus 2 infected in BHK-D2RepT replicon systems assessed as inhibition of viral expression after 24 hrs by luciferase reporter gene assay; assay type: functional, organism-based; procedure, shortened: as §1
dengue virus type 2 [6] = test: Antiviral activity against Dengue virus 2 infected in BHK-D2RepT replicon systems assessed as […] after 24 hrs by luciferase reporter gene assay; assay type: functional, organism-based
Procedure, shortened: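 BHK-D2RepT DENV-2 replicon cells carrying a luciferase reporter are kept in MEM with 10% FBS and 200 μg/mL G418, then preseeded 24 h without G418. Compound from DMSO stock is diluted in MEM (final DMSO <0.2% v/v) and incubated 24 h. Medium is replaced and firefly luciferase read. Inhibition is expressed as percent of no-compound luciferase signal.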

dengue virus type 2 [7] = test: Antiviral activity against Dengue virus 2 NGC infected in forest mosquito C6/36 cells assessed as inhibition of virus-induced cytopathic effect after 48 hrs by optical microscopy; assay type: functional, organism-based
Procedure, shortened: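 DENV-2 NGC strain was grown in C6/36 cells and titered. C6/36 cells were preseeded overnight and then infected at MOI 0.01, allowing several rounds of replication that produce syncytia.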

[8] = AUC (0 to infinity) in rat at 20 mg/kg, po administered as single dose; assay type: ADME, organism-based; set-up: time infinity, dose 20 mg/kg, route oral; conditions: plasma
Procedure, shortened: (§2)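 Rats received one dose, either oral at 20 mg/kg or intravenous at 10 mg/kg. Plasma concentration of the compound was followed over time after dosing. AUC was taken as the area under the plasma concentration–time curve from time zero to infinity.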

[9] = Mean residence time in rat at 20 mg/kg, po administered as single dose; assay type: ADME, organism-based; set-up: dose 20 mg/kg, route oral; conditions: in vivo
Procedure, shortened: (§3)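 Rats received a single dose of 20 mg/kg orally or 10 mg/kg intravenously. Plasma concentration–time profiles gave AUC0→∞, MRT, t1/2, Tmax, Cmax, clearance, terminal volume of distribution and oral bioavailability.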

[10] = Half life in rat at 20 mg/kg, po administered as single dose; assay type: ADME, organism-based; set-up: dose 20 mg/kg, route oral; conditions: in vivo; procedure, shortened: as §3
[11] = Tmax in rat at 20 mg/kg, po administered as single dose; assay type: ADME, organism-based; set-up: dose 20 mg/kg, route oral; conditions: in vivo; procedure, shortened: as §3
[12] = Cmax in rat at 20 mg/kg, po administered as single dose measured 2 hrs post dose; assay type: ADME, organism-based; set-up: dose 20 mg/kg, route oral; conditions: in vivo; procedure, shortened: as §3
[13] = Plasma clearance in rat at 10 mg/kg, iv administered as single dose; assay type: ADME, organism-based; set-up: dose 10 mg/kg, route intravenous; procedure, shortened: as §3
[14] = Apparent volume of distribution in rat at 10 mg/kg, iv administered as single dose; assay type: ADME, organism-based; set-up: dose 10 mg/kg, route intravenous; conditions: in vivo, read-out: Vz; procedure, shortened: as §3
[15] = Oral bioavailability in rat at 20 mg/kg administered as single dose; assay type: ADME, organism-based; conditions: in vivo; procedure, shortened: as §3
[16] = AUC (0 to infinity) in rat at 10 mg/kg, iv administered as single dose; assay type: ADME, organism-based; set-up: time infinity, dose 10 mg/kg, route intravenous; conditions: plasma; procedure, shortened: as §2
[17] = Mean residence time in rat at 10 mg/kg, iv administered as single dose; assay type: ADME, organism-based; set-up: dose 10 mg/kg, route intravenous; conditions: in vivo; procedure, shortened: as §3
[18] = Half life in rat at 10 mg/kg, iv administered as single dose; assay type: ADME, organism-based; set-up: dose 10 mg/kg, route intravenous; conditions: in vivo; procedure, shortened: as §3
[19] = target: Voltage-gated inwardly rectifying potassium channel KCNH2 (Homo sapiens, UniProt Q12809); test: Inhibition of human ERG expressed in HEK293 cells by patch clamp assay; assay type: cell-based
Procedure, shortened: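 hERG (IKr) potassium channel currents in HEK-293 cells were recorded by patch clamp.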

dengue virus type 2 [20] = test: Antiviral activity against Dengue virus 2

Voltage-gated inwardly rectifying potassium channel KCNH2, sequence (Q12809 whole entry): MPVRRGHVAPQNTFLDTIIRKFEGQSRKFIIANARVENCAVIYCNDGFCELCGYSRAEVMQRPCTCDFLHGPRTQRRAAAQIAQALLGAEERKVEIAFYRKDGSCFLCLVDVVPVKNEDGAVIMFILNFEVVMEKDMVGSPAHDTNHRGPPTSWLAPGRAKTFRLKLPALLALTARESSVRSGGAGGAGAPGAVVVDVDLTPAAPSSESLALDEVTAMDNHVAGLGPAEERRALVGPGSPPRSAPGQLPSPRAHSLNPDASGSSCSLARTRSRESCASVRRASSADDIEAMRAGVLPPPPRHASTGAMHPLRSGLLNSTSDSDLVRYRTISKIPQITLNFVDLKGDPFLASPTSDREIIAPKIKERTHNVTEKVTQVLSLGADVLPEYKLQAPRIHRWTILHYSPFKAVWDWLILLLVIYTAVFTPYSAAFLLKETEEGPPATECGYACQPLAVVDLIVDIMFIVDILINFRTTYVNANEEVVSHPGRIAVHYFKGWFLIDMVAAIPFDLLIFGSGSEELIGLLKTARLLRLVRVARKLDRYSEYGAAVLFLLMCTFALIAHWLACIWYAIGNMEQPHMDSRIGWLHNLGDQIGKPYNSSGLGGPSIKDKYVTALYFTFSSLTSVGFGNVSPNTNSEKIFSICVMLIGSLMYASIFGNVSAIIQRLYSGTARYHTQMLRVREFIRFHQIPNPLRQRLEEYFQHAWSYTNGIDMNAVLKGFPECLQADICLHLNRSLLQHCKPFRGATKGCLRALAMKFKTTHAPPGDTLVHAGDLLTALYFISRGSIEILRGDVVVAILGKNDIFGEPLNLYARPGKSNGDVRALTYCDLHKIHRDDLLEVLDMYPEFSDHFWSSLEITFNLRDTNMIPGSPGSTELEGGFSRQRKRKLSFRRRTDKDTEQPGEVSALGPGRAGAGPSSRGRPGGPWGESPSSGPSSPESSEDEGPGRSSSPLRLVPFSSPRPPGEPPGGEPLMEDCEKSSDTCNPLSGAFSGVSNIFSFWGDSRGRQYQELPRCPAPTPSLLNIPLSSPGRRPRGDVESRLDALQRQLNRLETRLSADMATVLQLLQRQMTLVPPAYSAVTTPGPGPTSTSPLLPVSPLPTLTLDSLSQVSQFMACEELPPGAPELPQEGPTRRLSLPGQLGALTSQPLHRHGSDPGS

EC50 (dengue virus type 2 [1]) | Structure (SMILES) | CC50 [2] | selectivity ratio [3] | further results
7.4 nM | Nc1nc(N)c2c(OC3CCCC3)cccc2n1 | > 10000 nM | > 1000 | –
> 10000 nM | COc1ccc2nc(N)nc(N)c2c1 | > 10000 nM | – | –
> 10000 nM | Nc1nc(N)c2ccc(Oc3ccccc3)cc2n1 | > 10000 nM | – | –
150 nM | Nc1nc(N)c2c(N3CCCC3)cccc2n1 | 1200 nM | 8 | –
> 10000 nM | Nc1nc(N)c2c(F)cccc2n1 | > 10000 nM | – | –
> 10000 nM | COc1ccc2c(N)nc(N)nc2c1 | > 10000 nM | – | –
37 nM | CCOc1cccc2nc(N)nc(N)c12 | > 10000 nM | > 200 | –
9.2 nM | CC(C)(C)Nc1cccc2nc(N)nc(N)c12 | 2500 nM | > 200 | –
150 nM | COc1cccc2nc(N)nc(N)c12 | > 10000 nM | > 66.7 | –
> 10000 nM | Nc1nc(N)c2cc(Oc3ccccc3)ccc2n1 | > 10000 nM | – | –
60 nM | Nc1nc(N)c2cccc(Oc3ccccc3)c2n1 | 550 nM | 9.2 | –
7.9 nM | Nc1nc(N)c2c(OCC(F)(F)F)cccc2n1 | > 10000 nM | > 1000 | –
3300 nM | CN(C)c1cccc2nc(N)nc(N)c12 | > 10000 nM | > 3 | –
130 nM | Nc1nc(N)c2c(OC3CCCCC3)cccc2n1 | > 10000 nM | > 76.9 | –

Continued, compound first:

Structure (SMILES) | EC50 (dengue virus type 2 [1]) | CC50 [2] | selectivity ratio [3] | further results
CC(C)(C)Oc1cccc2nc(N)nc(N)c12 | 2.8 nM | > 10000 nM | > 1000 | Activity (dengue virus type 2 [4]): Active; Activity (dengue virus type 2 [5]): Active; EC50 (dengue virus type 2 [6]): < 50 nM; Activity (dengue virus type 2 [7]): Active; AUC(0-inf) [8]: 2220 ng·h/mL; MRT [9]: 7.2 h; half-life [10]: 5 h; Tmax [11]: 2 h; Cmax [12]: 249 ng/mL; clearance [13]: 6.56 mL/min/kg; Vd [14]: 11.7 L/kg; bioavailability [15]: 69%; AUC(0-inf) [16]: 1560 ng·h/mL; MRT [17]: 1.8 h; half-life [18]: 1.3 h; IC50 [19]: 20200 nM; Activity (dengue virus type 2 [20]): Active
COc1cccc2c(N)nc(N)nc12 | 5400 nM | > 10000 nM | > 1.9 | –
CC(C)(C)COc1cccc2nc(N)nc(N)c12 | 80 nM | 650 nM | 8.1 | –
CCCCOc1cccc2nc(N)nc(N)c12 | 36 nM | > 10000 nM | > 200 | –
CCCCCCCCOc1cccc2nc(N)nc(N)c12 | 180 nM | 730 nM | 4.1 | –
CC(C)(C)S(=O)(=O)c1cccc2nc(N)nc(N)c12 | > 10000 nM | > 10000 nM | – | –
Nc1nc(N)c2ccccc2n1 | > 10000 nM | > 10000 nM | – | –
Nc1nc(N)c2c(Oc3ccccc3)cccc2n1 | 29 nM | > 10000 nM | > 300 | –
CC(C)(C)Sc1cccc2nc(N)nc(N)c12 | 900 nM | 5300 nM | 5.9 | –
Nc1nc(N)c2c(OCc3ccccc3)cccc2n1 | 39 nM | > 10000 nM | > 200 | –
